# From ChEMBL document CHEMBL2029288, “Coumarin-trioxane hybrids: synthesis and evaluation as a new class of antimalarial scaffolds” (Bioorg Med Chem Lett, 2012)
# System: Plasmodium yoelii nigeriensis
# Test: Antimalarial activity against multi drug-resistant Plasmodium yoelii nigeriensis infected in Swiss mouse assessed as suppression in parasitemia at 96 mg/kg, po on day 4
# Type: functional
# Conditions: not given
# Summary of the method: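 Peters's 4-day suppressive test in Swiss mice infected with P. yoelii nigeriensis. Compound given orally at 96 mg/kg/day for 4 days; parasitaemia suppression scored on day 4.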
row,Compound,Activity [%]
1,C=C(c1ccc(C)cc1)C1COC(c2cc(C)c3oc(=O)c(C(=O)OCC)cc3c2)OO1 (centres undefined),41.14

# System: Plasmodium falciparum
# Test: Antimalarial activity against chloroquine-sensitive Plasmodium falciparum 3D7 after 72 hrs by MSF assay
# Type: functional, organism-based
# Conditions: 3D7, 72 h
# Summary of the method: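 Parasites in 1% cell suspension at 0.8–1% initial parasitaemia, exposed to compounds in duplicate wells for 72 h at 37 °C under 5% CO2 in air. SYBR Green-I then added for 1 h at 37 °C; fluorescence read at excitation 485 ± 20 nm, emission 530 ± 20 nm. Signal expressed as percent of untreated controls; IC50 by logit regression. Chloroquine standard.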
row,Compound,IC50 [µg/mL]
1,C=C(c1ccc(C)cc1)C1COC(c2cc(C)c3oc(=O)c(C(=O)OC)cc3c2)OO1 (centres undefined),0.361
2,C=C(c1ccc(C)cc1)C1COC(c2cc(C)c3oc(=O)c(C(=O)OCC)cc3c2)OO1 (centres undefined),0.262
3,C=C(c1ccc(C)cc1)C1COC(c2cc(C(C)CC)c3oc(=O)c(C(=O)OC)cc3c2)OO1 (centres undefined),0.132
4,C=C(c1ccc(C)cc1)C1COC(c2cc(C(C)CC)c3oc(=O)c(C(=O)OCC)cc3c2)OO1 (centres undefined),0.0393
5,C=C(c1ccc(Br)cc1)C1COC(c2cc(C)c3oc(=O)c(C(=O)OC)cc3c2)OO1 (centres undefined),0.306
6,C=C(c1ccc(Br)cc1)C1COC(c2cc(C)c3oc(=O)c(C(=O)OCC)cc3c2)OO1 (centres undefined),0.246
7,C=C(c1ccc(Br)cc1)C1COC(c2cc(C(C)CC)c3oc(=O)c(C(=O)OC)cc3c2)OO1 (centres undefined),0.076
8,C=C(c1ccc(Br)cc1)C1COC(c2cc(C(C)CC)c3oc(=O)c(C(=O)OCC)cc3c2)OO1 (centres undefined),0.11
9,C=C(c1ccc(F)cc1)C1COC(c2cc(C)c3oc(=O)c(C(=O)OC)cc3c2)OO1 (centres undefined),> 0.5
10,C=C(c1ccc(F)cc1)C1COC(c2cc(C)c3oc(=O)c(C(=O)OCC)cc3c2)OO1 (centres undefined),> 0.5
11,C=C(c1ccc(F)cc1)C1COC(c2cc(C(C)CC)c3oc(=O)c(C(=O)OC)cc3c2)OO1 (centres undefined),0.203
12,C=C(c1ccc(F)cc1)C1COC(c2cc(C(C)CC)c3oc(=O)c(C(=O)OCC)cc3c2)OO1 (centres undefined),0.117
13,CO[C@H]1O[C@@H]2O[C@@]3(C)CC[C@H]4[C@H](C)CC[C@@H]([C@H]1C)[C@@]24OO3 [ARTEMETHER],0.0004
